Reference: ChEMBL document CHEMBL3352171, “Synthesis and biological evaluation of andrographolide analogues as anti-cancer agents” (Eur J Med Chem, 2014)
The source made the active and inactive calls. The calls are words filed in the database; no cut-off is given here.

Legend:
[1] = system: Calf thymus DNA; test: Binding affinity to calf thymus DNA assessed as reduction of DNA absorption band at 260 nanometer at 3.33 to 20 uM after 2 hrs by UV-visible absorption spectroscopy; assay type: nucleic-acid assay; conditions: Bos taurus
Procedure, shortened: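 CT-DNA at fixed […] in 50 mM Tris-HCl/NaCl pH 7.5, incubated with compound for 2 h at 37 °C, scanned 200–400 nm after dilution. Spectra normalized at 230 nm. Fraction bound q from absorbance near 260 nm; Boltzmann fit, Kb as reciprocal of half-saturation concentration.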

[2] = target: Nuclear factor NF-kappa-B complex (Homo sapiens) (UniProt Q00653+P19838+Q04206); test: Inhibition of NFkappaB (unknown origin) expressed in HEK293 cells assessed as reduction in transcriptional activity at 5 uM after 48 hrs by luciferase reporter gene assay; assay type: cell-based
Nuclear factor NF-kappa-B complex (Homo sapiens), sequence (P19838 whole entry, looked up): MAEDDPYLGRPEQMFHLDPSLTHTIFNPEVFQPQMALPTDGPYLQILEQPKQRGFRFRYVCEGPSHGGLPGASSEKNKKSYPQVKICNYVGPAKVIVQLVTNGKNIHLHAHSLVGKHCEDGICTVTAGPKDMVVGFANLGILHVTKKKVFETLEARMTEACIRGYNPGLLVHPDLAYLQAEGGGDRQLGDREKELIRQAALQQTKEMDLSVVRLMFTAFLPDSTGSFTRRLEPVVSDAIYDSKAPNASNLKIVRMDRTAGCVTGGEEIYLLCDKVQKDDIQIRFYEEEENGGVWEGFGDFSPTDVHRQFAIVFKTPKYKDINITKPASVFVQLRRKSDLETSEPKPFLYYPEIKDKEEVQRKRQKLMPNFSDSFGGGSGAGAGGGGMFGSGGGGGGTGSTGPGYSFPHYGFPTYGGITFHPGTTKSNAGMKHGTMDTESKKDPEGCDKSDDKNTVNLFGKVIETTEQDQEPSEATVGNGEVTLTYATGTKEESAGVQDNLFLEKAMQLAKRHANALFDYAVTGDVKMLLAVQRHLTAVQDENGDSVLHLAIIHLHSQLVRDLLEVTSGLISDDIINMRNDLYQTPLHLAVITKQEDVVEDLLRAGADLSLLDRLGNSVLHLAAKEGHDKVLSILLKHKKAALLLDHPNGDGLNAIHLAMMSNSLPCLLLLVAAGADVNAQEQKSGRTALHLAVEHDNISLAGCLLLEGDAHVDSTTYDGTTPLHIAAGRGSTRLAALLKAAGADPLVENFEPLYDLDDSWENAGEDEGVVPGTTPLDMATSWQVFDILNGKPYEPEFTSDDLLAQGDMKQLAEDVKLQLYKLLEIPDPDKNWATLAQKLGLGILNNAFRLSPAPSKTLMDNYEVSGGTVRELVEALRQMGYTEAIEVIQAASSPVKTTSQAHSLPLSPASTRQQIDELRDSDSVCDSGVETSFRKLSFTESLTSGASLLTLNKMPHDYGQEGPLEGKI
Nuclear factor NF-kappa-B complex (Homo sapiens), sequence (Q00653 whole entry, looked up): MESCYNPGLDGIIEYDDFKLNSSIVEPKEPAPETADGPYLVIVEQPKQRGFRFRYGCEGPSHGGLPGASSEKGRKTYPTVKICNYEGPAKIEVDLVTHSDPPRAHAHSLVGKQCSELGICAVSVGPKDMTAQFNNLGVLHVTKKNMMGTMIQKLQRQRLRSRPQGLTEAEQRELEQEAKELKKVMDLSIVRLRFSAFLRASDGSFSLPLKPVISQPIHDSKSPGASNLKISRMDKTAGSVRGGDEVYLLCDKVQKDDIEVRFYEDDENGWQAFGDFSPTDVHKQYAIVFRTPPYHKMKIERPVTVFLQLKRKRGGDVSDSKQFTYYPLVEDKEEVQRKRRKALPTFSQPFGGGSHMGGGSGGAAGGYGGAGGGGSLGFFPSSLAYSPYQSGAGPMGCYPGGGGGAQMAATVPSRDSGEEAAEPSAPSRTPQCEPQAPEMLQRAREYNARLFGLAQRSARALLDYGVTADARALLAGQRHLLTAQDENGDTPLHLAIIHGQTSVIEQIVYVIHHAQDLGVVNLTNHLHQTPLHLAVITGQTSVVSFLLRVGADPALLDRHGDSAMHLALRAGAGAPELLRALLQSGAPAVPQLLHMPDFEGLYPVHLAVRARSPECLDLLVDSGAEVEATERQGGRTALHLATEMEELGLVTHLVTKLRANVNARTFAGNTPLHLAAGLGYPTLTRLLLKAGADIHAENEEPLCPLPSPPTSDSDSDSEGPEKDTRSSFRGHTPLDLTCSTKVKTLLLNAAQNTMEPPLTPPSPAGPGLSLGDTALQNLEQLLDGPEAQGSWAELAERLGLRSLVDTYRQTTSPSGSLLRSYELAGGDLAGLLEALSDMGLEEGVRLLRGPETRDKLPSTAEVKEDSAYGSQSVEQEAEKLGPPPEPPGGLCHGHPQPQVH
Nuclear factor NF-kappa-B complex (Homo sapiens), sequence (Q04206 whole entry, looked up): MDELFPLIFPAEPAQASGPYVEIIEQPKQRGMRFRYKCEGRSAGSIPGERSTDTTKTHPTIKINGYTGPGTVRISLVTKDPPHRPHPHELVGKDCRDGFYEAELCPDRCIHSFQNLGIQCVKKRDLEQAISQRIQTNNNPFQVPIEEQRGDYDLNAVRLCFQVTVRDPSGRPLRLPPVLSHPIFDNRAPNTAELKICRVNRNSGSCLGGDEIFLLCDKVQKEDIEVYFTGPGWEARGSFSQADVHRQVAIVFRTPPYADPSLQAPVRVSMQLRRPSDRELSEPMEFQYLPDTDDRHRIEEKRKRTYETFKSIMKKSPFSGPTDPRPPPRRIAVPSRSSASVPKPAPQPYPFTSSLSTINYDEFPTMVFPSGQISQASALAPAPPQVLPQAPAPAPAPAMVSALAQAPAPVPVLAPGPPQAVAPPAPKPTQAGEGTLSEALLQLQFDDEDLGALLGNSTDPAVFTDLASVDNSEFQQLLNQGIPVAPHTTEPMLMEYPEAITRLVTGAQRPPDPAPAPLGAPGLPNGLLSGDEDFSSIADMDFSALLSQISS
Procedure, shortened: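 HEK-293 at 70% confluence transfected by calcium phosphate with NF-kB luciferase ([…]) and b-Gal ([…]) plasmids, 6–8 h, then fresh serum medium 12 h; treated 48 h, lysed, luciferase read and normalized to b-galactosidase. Three independent experiments.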

[3] = system: HEK293; test: Reduction in NFkappaB expression in HEK293 cells at LC50 level after 48 hrs by Western blot method; assay type: functional, cell-based; conditions: Homo sapiens
[4] = Retention time of the compound by HPLC method; assay type: physicochemical
[5] = system: HEK293; test: Reduction in Bcl-xL expression in HEK293 cells at LC50 level after 48 hrs by Western blot method; assay type: functional, cell-based; conditions: Homo sapiens
[6] = system: HEK293; test: Induction of cell cycle arrest in HEK293 cells assessed as accumulation at G1 phase at 15 uM after 48 hrs by propidium iodide staining based flow cytometry (reference value: 53.21 +/- 0.8%); assay type: functional, Homo sapiens
[7] = system: HEK293; test: Induction of cell cycle arrest in HEK293 cells assessed as accumulation at S phase at 5 uM after 48 hrs by propidium iodide staining based flow cytometry (reference value: 19.9 +/- 0.5%); assay type: functional, Homo sapiens
[8] = Induction of DNA adduct formation (unknown origin) using guanosine in presence of glacial acetic acid at 75 degC incubated for 12 hrs by LC-MS method
Procedure, shortened: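 Model reaction of compound with guanosine in glacial acetic acid at 75 °C, heated up to 12 h; adduct sought by TLC and LCMS.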

[9] = system: HEK293; test: Increase in caspase-3 expression in HEK293 cells at LC50 level after 48 hrs by immunocytochemistry; assay type: functional, cell-based; conditions: Homo sapiens
[10] = system: HEK293; test: Induction of cell cycle arrest in HEK293 cells assessed as accumulation at G2/M phase at 20 uM after 48 hrs by propidium iodide staining based flow cytometry (reference value: 2.63 +/- 0.7%); assay type: functional, Homo sapiens
[11] = system: HEK293; test: Increase in p53 expression in p53 deficient HEK293 cells at LC50 level after 48 hrs by Western blot method; assay type: functional, cell-based; conditions: Homo sapiens
[12] = Drug hydrolysis in pH 7.4 PBS buffer assessed as first order rate constant for andrographolide formation by HPLC method; assay type: physicochemical
Procedure, shortened: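 Compound in PBS pH 7.4 without enzyme; unreacted parent quantified by HPLC at time intervals. Decay fitted to first-order rate equation to give rate constant and half-life.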

[13] = system: HEK293; test: Induction of cell cycle arrest in HEK293 cells assessed as accumulation at S phase at 20 uM after 48 hrs by propidium iodide staining based flow cytometry (reference value: 19.9 +/- 0.5%); assay type: functional, Homo sapiens

C=C1CC[C@@H]2[C@](C)(CO)[C@H](O)CC[C@@]2(C)[C@@H]1C/C=C1/C(=O)OC[C@H]1OC(=O)CI
Activity [1]: Active | fold change (FC) [2]: 5 | Activity [3]: Active | Retention_time [4]: 26.9 min | Activity [5]: Active | Activity [6]: 14.8% | Activity [7]: 9.21% | Activity [8]: inactive | Activity [9]: Active | Activity [10]: 0.69% | Activity [11]: inactive | K [12]: 0.02 min⁻¹ | Activity [13]: 1.66%
